By Ki is commonly meant the dissociation constant of the complex between target and ligand, obtained from inhibition or displacement. A higher Ki goes with a looser hold on the target. In general, pKb refers to −log10 of the Kb, conventionally taken in molar units.

The structures appear in SMILES notation. Bounds are passed on as bounds.

Assay [1] is filed under the species Homo sapiens. As to the kind of experiment: Selectivity of Orexin type 2 receptor over Orexin type 1 receptor.
Assay [2] concerns the target T1, Orexin/Hypocretin receptor type 1 (Homo sapiens, UniProt O43613).
T1 sequence (O43613 whole entry): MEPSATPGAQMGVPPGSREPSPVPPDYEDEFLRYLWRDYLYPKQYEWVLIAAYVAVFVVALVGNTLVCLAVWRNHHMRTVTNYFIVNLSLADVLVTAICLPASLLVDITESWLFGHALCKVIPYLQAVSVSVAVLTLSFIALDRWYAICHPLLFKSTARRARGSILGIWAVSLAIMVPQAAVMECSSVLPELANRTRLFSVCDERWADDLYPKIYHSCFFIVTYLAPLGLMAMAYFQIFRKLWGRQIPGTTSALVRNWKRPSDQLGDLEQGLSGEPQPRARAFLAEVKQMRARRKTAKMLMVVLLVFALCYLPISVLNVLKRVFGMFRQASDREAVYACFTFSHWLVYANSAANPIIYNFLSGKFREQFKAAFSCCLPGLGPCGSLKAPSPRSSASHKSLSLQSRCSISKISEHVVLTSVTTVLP
As to the kind of experiment: Binding affinity towards human orexin receptor type 1 was determined using [125I]-Orexin A as radio ligand. The essentials: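 Clonal CHO-K1 cells expressing the orexin receptor, grown adherent on poly-D-lysine-coated plates. Binding in Dulbecco's PBS with 0.1% w/v BSA, 10⁵ cpm ¹²⁵I-orexin A (2200 Ci/mmol) plus test compound, 90-120 min at room temperature. Wells washed with iced buffer, then scintillation counted. Ki with 95% confidence intervals from N = 3 assays.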

The target of assay [3] is T2, Orexin receptor type 2 (Homo sapiens, UniProt O43614).
T2 sequence (O43614 whole entry): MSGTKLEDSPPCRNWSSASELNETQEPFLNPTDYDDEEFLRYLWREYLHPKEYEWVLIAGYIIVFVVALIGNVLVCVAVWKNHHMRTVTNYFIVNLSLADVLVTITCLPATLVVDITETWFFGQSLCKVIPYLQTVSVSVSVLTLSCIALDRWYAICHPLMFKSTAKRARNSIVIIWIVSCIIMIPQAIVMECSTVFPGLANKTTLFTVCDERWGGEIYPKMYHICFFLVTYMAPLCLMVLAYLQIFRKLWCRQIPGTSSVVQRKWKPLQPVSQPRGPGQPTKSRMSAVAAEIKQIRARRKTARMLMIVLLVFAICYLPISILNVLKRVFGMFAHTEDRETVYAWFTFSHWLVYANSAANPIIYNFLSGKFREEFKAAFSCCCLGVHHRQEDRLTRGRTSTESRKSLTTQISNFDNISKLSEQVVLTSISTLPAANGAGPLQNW
As to the kind of experiment: Binding affinity towards human orexin receptor type 2 was determined using [125I]-Orexin A as radio ligand.

Assay [4] deals with T3, Orexin receptor type 2 (Homo sapiens) (UniProt O43614).
T3 sequence (whole entry): T2 sequence (O43614 whole entry)
As to the kind of experiment: Antagonistic activity towards intracellular calcium levels in cells expressing Orexin receptor type 2. The format is functional, cell-based. The essentials:
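Fluo-3 AM-loaded cells expressing OX2R, intracellular Ca⁺⁺ fluorescence. […] For compounds with OX2R pKi above 6.3, pKB came from the orexin B EC50 and IC50s from antagonist dilutions, all on one 96-well plate.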

`CC1(C)OC[C@H](NC(=O)Oc2ccccc2Cl)[C@H](c2ccccc2)O1` registered a Selectivity in assay [1] above 6. Also, the figures for the Ki in assay [2] and in assay [3] were above 10000 nM and 1580 nM, respectively.

As to `CC1(C)OC[C@H](NC(=O)c2ccc(Cl)cc2Cl)[C@H](c2ccccc2)O1`, the Selectivity in assay [1] was above 50. Moreover, the values for the Ki in assay [2] and in assay [3] were above 10000 nM and 200 nM, respectively.

In the case of `Cc1cc(Br)ccc1NC(=O)N[C@H]1COC(C)(C)O[C@H]1c1ccccc1`, the Selectivity in assay [1] amounted to 200. Also, the values for the Ki in assay [2] and in assay [3] were above 10000 nM and 39.8 nM, respectively.

Turning to `CC1(C)OC[C@H](NC(=O)Nc2ccccc2C(F)(F)F)[C@H](c2ccccc2)O1`, the Selectivity in assay [1] is above 100. Moreover, the values for the Ki in assay [2] and in assay [3] were above 10000 nM and 100 nM, respectively.

`CC1(C)OC[C@H](NC(=O)Nc2ccccc2-c2cccs2)[C@H](c2ccccc2)O1` returned a Selectivity in assay [1] of 20. For the same molecule, the Ki in assay [2] was 1000 nM; in assay [3], 50.1 nM.

Consider `CC1(C)OC[C@H](NC(=O)Nc2ccccc2Cl)[C@H](c2ccccc2)O1`, for which, in assay [4], the pKb is 6. Moreover, in assay [1], the Selectivity was above 100. Further, the Ki in assay [2] was above 10000 nM; in assay [3], 79.4 nM.

On to `CC1(C)OC[C@H](NC(=O)Nc2ccccc2I)[C@H](c2ccccc2)O1`, for which the pKb in assay [4] is 6.5. Besides, in assay [1], the Selectivity was above 70. Further, the Ki in assay [2] was above 5010 nM; in assay [3], 79.4 nM.

In assay [1], `CC1(C)OC[C@H](NC(=O)Nc2ccccc2-c2ccccc2Cl)[C@H](c2ccccc2)O1` registered a Selectivity of 5. Further, the Ki in assay [2] is 126 nM; in assay [3], 25.1 nM.

For the molecule `CC1(C)OC[C@H](NC(=O)Nc2ccc(Br)cc2Br)[C@H](c2ccccc2)O1`, in assay [4], the pKb was 7.9. Besides, the Selectivity in assay [1] amounted to 600. Besides, the Ki was 3160 nM in assay [2] and 5.01 nM in assay [3].

`CC1(C)OC[C@H](NC(=O)Nc2c(Cl)cccc2Cl)[C@H](c2ccccc2)O1`: the Selectivity in assay [1] is above 2. Further, the values for the Ki in assay [2] and in assay [3] were above 10000 nM and above 5010 nM, respectively.

As for `CC1(C)OC[C@H](NC(=O)Nc2ccccc2Br)[C@H](c2ccccc2)O1`, the pKb in assay [4] was determined as 6.3. In assay [2], the affinity corresponds to a Ki of 2000 nM.

In assay [1], `CC1(C)OC[C@H](NC(=O)Nc2ccccc2F)[C@H](c2ccccc2)O1` returned a Selectivity above 20. Also, the Ki in assay [2] is above 10000 nM; in assay [3], 398 nM.

The molecule `Cc1ccc(NC(=O)N[C@H]2COC(C)(C)O[C@H]2c2ccccc2)c(C)c1` displayed a Selectivity in assay [1] above 70. The Ki was above 10000 nM in assay [2] and 126 nM in assay [3].

Take `CC1(C)OC[C@H](NC(=O)Nc2ccccc2)[C@H](c2ccccc2)O1`: the Selectivity in assay [1] is above 20. Further, the Ki in assay [2] was above 10000 nM; in assay [3], 501 nM.

In the case of `CC1(C)OC[C@H](NC(=O)Nc2ccccc2-c2ccccc2)[C@H](c2ccccc2)O1`, in assay [1], the Selectivity was 4. Further, the Ki in assay [2] was 501 nM; in assay [3], 100 nM.

In the case of `CC1(C)OC[C@H](NC(=O)Nc2cc(Cl)ccc2Cl)[C@H](c2ccccc2)O1`, the Selectivity in assay [1] is above 80. In addition, the Ki in assay [2] is above 5010 nM; in assay [3] it was 63.1 nM.

On to `CC1(C)OC[C@H](NC(=O)Nc2ccc(Br)cc2Cl)[C@H](c2ccccc2)O1`, for which the Selectivity in assay [1] is above 900. The results for the Ki in assay [2] and in assay [3] were above 5010 nM and 6.31 nM, respectively.

For `Cc1ccc(Cl)c(NC(=O)N[C@H]2COC(C)(C)O[C@H]2c2ccccc2)c1`, the Selectivity in assay [1] is above 80. In addition, the Ki in assay [2] was above 5010 nM; in assay [3], 63.1 nM.

Regarding `CC1(C)OC[C@H](/N=C(\S)Nc2ccccc2Br)[C@H](c2ccccc2)O1`, the Selectivity in assay [1] is above 30. The Ki was above 10000 nM in assay [2] and 398 nM in assay [3].

Take `CC1(C)OC[C@H](NC(=O)Nc2ccccc2-c2cccc(Cl)c2)[C@H](c2ccccc2)O1`: the Selectivity in assay [1] was 6. In addition, the Ki in assay [2] was 501 nM; in assay [3], 79.4 nM.

For `CC1(C)OC[C@H](NC(=O)Nc2ccc(Br)cc2)[C@H](c2ccccc2)O1`, the Selectivity in assay [1] was above 40. Moreover, the Ki in assay [2] is above 10000 nM; in assay [3], 251 nM.

In the case of `COc1ccccc1NC(=O)N[C@H]1COC(C)(C)O[C@H]1c1ccccc1`, in assay [1], the Selectivity was above 4. In addition, the results for the Ki in assay [2] and in assay [3] were above 10000 nM and 2510 nM, respectively.

`Cc1ccc(/N=C(\NC#N)N[C@H]2COC(C)(C)O[C@H]2c2ccccc2)c(Br)c1` showed a Selectivity in assay [1] above 8. For the same molecule, the Ki in assay [2] is above 10000 nM; in assay [3], 1260 nM.

In assay [1], `CC1(C)OC[C@H](/N=C(\S)Nc2ccc(Cl)cc2Cl)[C@H](c2ccccc2)O1` displayed a Selectivity above 50. The Ki is above 10000 nM in assay [2] and 200 nM in assay [3].

As for `CC1(C)OC[C@H](NC(=O)Nc2ccccc2-c2cccnc2)[C@H](c2ccccc2)O1`, the Selectivity in assay [1] is above 20. Moreover, the Ki was above 5010 nM in assay [2] and 316 nM in assay [3].

In assay [1], `CC1(C)OC[C@H](NC(=O)Cc2ccccc2Br)[C@H](c2ccccc2)O1` displayed a Selectivity above 7. For the same molecule, the Ki in assay [2] was above 10000 nM; in assay [3], 1580 nM.

Turning to `CC1(C)OC[C@H](NC(=O)Nc2ccc(Cl)cc2Cl)[C@H](c2ccccc2)O1`, the pKb in assay [4] was determined as 7. This molecule also displayed a Selectivity in assay [1] of 100. The Ki in assay [2] was 2510 nM; in assay [3], 20 nM.

The molecule `CC1(C)OC[C@H](NC(=O)Nc2cccc(Br)c2)[C@H](c2ccccc2)O1` showed a Selectivity in assay [1] above 9. Besides, the Ki in assay [2] is above 10000 nM; in assay [3] it was 1000 nM.

In assay [1], `CC(C)c1ccccc1NC(=O)N[C@H]1COC(C)(C)O[C@H]1c1ccccc1` showed a Selectivity above 4. Also, the results for the Ki in assay [2] and in assay [3] were above 10000 nM and 2510 nM, respectively.

As to `CC1(C)OC[C@H](NC(=O)Nc2ccccc2-c2ccsc2)[C@H](c2ccccc2)O1`, the Selectivity in assay [1] worked out at 30. The Ki in assay [2] is 2000 nM; in assay [3], 79.4 nM.

The record behind these values is ChEMBL document CHEMBL1137156, “Novel substituted 4-phenyl-[1,3]dioxanes: potent and selective orexin receptor 2 (OX(2)R) antagonists” (Bioorg Med Chem Lett, 2004).
